21 compounds from ChEMBL document CHEMBL4145631, “Riluzole-Triazole Hybrids as Novel Chemical Probes for Neuroprotection in Amyotrophic Lateral Sclerosis” (ACS Med Chem Lett, 2018) can be followed below.

Assay [1] deals with Cortical neurone. The assay is described as follows: Neuroprotective activity against kainate-induced cell damage in mouse primary cortical neurons assessed as reversal of kainate-induced reduction in calcium flux by fura-2-AM dye based fluorescence assay. The class given is functional. In outline: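 Mouse primary cortical neurons loaded with fura-2AM for 45 min, washed, then depolarized with 10 mM KCl to drive Ca2+ entry through voltage-gated calcium channels. Flux read on a plate-based system.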

Assay [2] relates to Cortical neurone. The assay is described as follows: Neuroprotective activity against kainate-induced cell death in mouse primary cortical neurons by caspase activation method. Type of assay: functional, cell-based.
The species named for assay [3] is Mus musculus. The assay is described as follows: Neuroprotective activity against kainate-induced cell death in mouse primary motor neurons by MTT assay. The class given is functional.
Assay [4] has as its system Cortical neurone. Briefly: Neuroprotective activity against kainate-induced cell death in mouse primary cortical neurons by cell counting method. Type of assay: functional, cell-based.
Assay [5] has as its system Cortical neurone. The assay is described as follows: Neuroprotective activity against kainate-induced cell damage in mouse primary cortical neurons assessed as reduction in kainate-induced neurofilament loss by measuring increase in MAPK level at 1 uM pretreated followed by kainate challenge measured after 18 hrs by fluorescence assay. Type of assay: functional, cell-based. Particulars: in the assay text read “MAP2” for “MAPK”. In outline:
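Mouse primary cortical neurons cultured as previously described; dendritic processes stained with anti-MAP2 antibody. Cell-profile perimeter measured by image analysis, each condition normalized to kainate-only.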

For assay [6], the species on record is Mus musculus. The assay is described as follows: Neuroprotective activity against kainate-induced cell death in mouse primary motor neurons by caspase activation method. Type of assay: functional.
The species entered for assay [7] is Mus musculus. The assay is described as follows: Neuroprotective activity against kainate-induced cell death in mouse primary motor neurons by cell counting method. The class given is functional.
The subject of assay [8] is Cortical neurone. Briefly: Neuroprotective activity against kainate-induced cell death in mouse primary cortical neurons by MTT assay. The class given is functional, cell-based.

Active and inactive are the calls of the source. How the calls were made is not given here.

For the compound `N=c1sc2cc(OC(F)(F)F)ccc2n1CCn1cc(-c2ccccc2Cl)nn1`, in assay [1], the outcome was Active. Besides, the outcome in assay [2], in assay [3], in assay [4], in assay [5], in assay [6] and in assay [7] was inactive. For the same compound, in assay [8], the outcome was inactive.
`N=c1sc2cc(OC(F)(F)F)ccc2n1CCn1cc(-c2cccc3ccccc23)nn1`: in assay [1], the result was Active. For the same compound, the result in assay [2], in assay [3], in assay [4], in assay [5], in assay [6] and in assay [7] was inactive. Moreover, the outcome in assay [8] was inactive.
As to `N=c1sc2cc(OC(F)(F)F)ccc2n1CCn1cc(Cc2ccccc2)nn1`, the result in assay [1] was Active. The result in assay [2], in assay [3], in assay [4], in assay [5], in assay [6] and in assay [7] was inactive. The result in assay [8] was inactive.
Take `N=c1sc2cc(OC(F)(F)F)ccc2n1CCn1cc(-c2cccs2)nn1`: the result in assay [1] and in assay [5] was Active. In addition, the outcome in assay [2], in assay [3], in assay [4], in assay [6], in assay [7] and in assay [8] was inactive.
With `N=c1sc2cc(OC(F)(F)F)ccc2n1CCn1cc(-c2ccccc2F)nn1`, the outcome in assay [1] was Active. The outcome in assay [2], in assay [3], in assay [4], in assay [5], in assay [6] and in assay [7] was inactive. In assay [8], the result was inactive.
As for `N#Cc1ccc(-c2cn(CCn3c(=N)sc4cc(OC(F)(F)F)ccc43)nn2)cc1`, in assay [1], the result was Active. The result in assay [2], in assay [3], in assay [4], in assay [5], in assay [6] and in assay [7] was inactive. For the same compound, in assay [8], the outcome was inactive.
Turning to `N=c1sc2cc(OC(F)(F)F)ccc2n1CCn1cc(-c2ccc(C(=O)O)cc2)nn1`, the outcome in assay [1] and in assay [5] was Active. The result in assay [2], in assay [3], in assay [4], in assay [6], in assay [7] and in assay [8] was inactive.
With `N=c1sc2cc(OC(F)(F)F)ccc2n1CCn1cc(-c2ccccc2N)nn1`, the result in assay [1] and in assay [5] was Active. In addition, the result in assay [2], in assay [3], in assay [4], in assay [6], in assay [7] and in assay [8] was inactive.
For the compound `CC(C)(C)c1ccc(-c2cn(CCn3c(=N)sc4cc(OC(F)(F)F)ccc43)nn2)cc1`, in assay [1], the outcome was Active. In addition, the outcome in assay [2], in assay [3], in assay [4], in assay [5], in assay [6] and in assay [7] was inactive. Further, the outcome in assay [8] was inactive.
For the compound `N=c1sc2cc(OC(F)(F)F)ccc2n1CCn1cc(-c2ccccc2C(F)(F)F)nn1`, the outcome in assay [1] was Active. The outcome in assay [2], in assay [3], in assay [4], in assay [5], in assay [6] and in assay [7] was inactive. For the same compound, the result in assay [8] was inactive.
As to `N=c1sc2cc(OC(F)(F)F)ccc2n1CCn1cc(-c2ccc(C(F)(F)F)cc2)nn1`, in assay [1], the result was Active. Moreover, the result in assay [2], in assay [3], in assay [4], in assay [5], in assay [6] and in assay [7] was inactive. The outcome in assay [8] was inactive.
With `N=c1sc2cc(OC(F)(F)F)ccc2n1CCn1cc(-c2cc(C(F)(F)F)cc(C(F)(F)F)c2)nn1`, the result in assay [1] was Active. In addition, the result in assay [2], in assay [3], in assay [4], in assay [5], in assay [6] and in assay [7] was inactive. Besides, in assay [8], the outcome was inactive.
For `N=c1sc2cc(OC(F)(F)F)ccc2n1CCn1cc(-c2ccc(F)cc2F)nn1`, in assay [1], the result was Active. Also, the result in assay [2], in assay [3], in assay [4], in assay [5], in assay [6] and in assay [7] was inactive. In addition, the result in assay [8] was inactive.
Consider `Cn1cncc1-c1cn(CCn2c(=N)sc3cc(OC(F)(F)F)ccc32)nn1`, for which the outcome in assay [1] was Active. Also, the outcome in assay [2], in assay [3], in assay [4], in assay [5], in assay [6] and in assay [7] was inactive. Further, in assay [8], the result was inactive.
With `CC(C)CCc1cn(CCn2c(=N)sc3cc(OC(F)(F)F)ccc32)nn1`, the result in assay [1] was Active. Also, the outcome in assay [2], in assay [3], in assay [4], in assay [5], in assay [6] and in assay [7] was inactive. Also, the outcome in assay [8] was inactive.
For `COc1ccc(-c2cn(CCn3c(=N)sc4cc(OC(F)(F)F)ccc43)nn2)cc1`, the outcome in assay [1] was Active. In addition, the outcome in assay [2], in assay [3], in assay [4], in assay [5], in assay [6] and in assay [7] was inactive. In addition, the result in assay [8] was inactive.
Regarding `N=c1sc2cc(OC(F)(F)F)ccc2n1CCn1cc(-c2ccc(F)cc2)nn1`, the result in assay [1] was Active. The result in assay [2], in assay [3], in assay [4], in assay [5], in assay [6] and in assay [7] was inactive. For the same compound, in assay [8], the outcome was inactive.
Turning to `N=c1sc2cc(OC(F)(F)F)ccc2n1CCn1cc(-c2ccccc2Br)nn1`, the outcome in assay [1] was Active. Further, the result in assay [2], in assay [3], in assay [4], in assay [5], in assay [6] and in assay [7] was inactive. Also, in assay [8], the outcome was inactive.
Regarding `N=c1sc2cc(OC(F)(F)F)ccc2n1CCn1cc(-c2ccc(F)c(F)c2)nn1`, the outcome in assay [1] was Active. Besides, the result in assay [2], in assay [3], in assay [4], in assay [5], in assay [6] and in assay [7] was inactive. In assay [8], the outcome was inactive.
Regarding `COc1cccc(-c2cn(CCn3c(=N)sc4cc(OC(F)(F)F)ccc43)nn2)c1`, the result in assay [1] was Active. The result in assay [2], in assay [3], in assay [4], in assay [5], in assay [6] and in assay [7] was inactive. In addition, the result in assay [8] was inactive.
On to `N=c1sc2cc(OC(F)(F)F)ccc2n1CCn1cc(-c2cc(F)c(F)c(F)c2)nn1`, for which the outcome in assay [1] was Active. The result in assay [2], in assay [3], in assay [4], in assay [5], in assay [6] and in assay [7] was inactive. The result in assay [8] was inactive.
